This sample holds only a part of the variants without activity.
B1: tRNA (parent)
chain: GUUCCGUUGGCGUAAUGGUAACGCGUCUCCCUCCUAAGGAGAAGACUGCGGGUUCGAGUCCCGUACGGAACG

Variants of: B1
Test: yeast fitness relative to wild type (ratio to wild type); higher = fitter; tRNA-Arg(CCU), competitive growth, 37 C, YPD
Summary of the method: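 Variants of the tRNA-Arg(CCU) gene were chemically synthesised with a 3% per-site mutation rate across 69 sites and placed at the native genomic locus in Saccharomyces cerevisiae. Six parallel replicates of the pooled strains were competed in YPD at 37°C for 24 hours, and gene amplicons from the start and end populations were read by 100-nucleotide paired-end sequencing. Darwinian fitness relative to wild type was derived from changes in genotype frequencies. Genotypes required ≥ 100 starting reads, and estimates < 0.5 were set to 0.5.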

Variant	yeast fitness
A14U C49A G68A	≤ 0.5
A14U C22A	0.668
A14U G17C C24A C30G C62A A70U	≤ 0.5
A14G C33G A70U	0.545
A14G U35G C55A G63A	≤ 0.5
A14U A21C C22U C33G A45G C46G G52C	≤ 0.5
A14G C24U A43U A65C	≤ 0.5
A14U G25A	0.686
A14U G23A C31U A43U	≤ 0.5
A14U G17A G23C C29U C34G A45C U54G	≤ 0.5
A14U G25A C30G C62G	≤ 0.5
A14G U16G G18C U59A A65U	≤ 0.5
A14G U26C A37G C61U G68A	≤ 0.5
A14G C31G A37G	≤ 0.5
A14U C30U C62A	≤ 0.5
A14U G17C A70G	≤ 0.5
A14G U19C C60G	≤ 0.5
A14U A37C C46U C61G	≤ 0.5
A14U C30A A43U	≤ 0.5
A14U A21G C29G U59A	≤ 0.5
A14G G56U A65U G68C	≤ 0.5
A14U C60G A70C	≤ 0.5
A14U C34G C49G C66U	≤ 0.5
A14U C34G A37C A57C	≤ 0.5

Variant	yeast fitness
A14U A43C U54A	≤ 0.5
A14U G23U G68C	0.514
A14G U64C	0.924
A14G C24G C31U	≤ 0.5
A14G G18A C55U	≤ 0.5
A14G C27U U47A C62U	0.566
A14U U16A C22U C24A G67A A69C	0.67
A14G C31U U35C A40G A65U	≤ 0.5
A14U A45C U47C C55U A65C A69C	≤ 0.5
A14G C30U G39A C60G	≤ 0.5
A14U G52C	≤ 0.5
A14G G67A	0.821
A14G G50U G67C	≤ 0.5
A14U A43G	0.537
A14U C24G A57C	≤ 0.5
A14G C29U A37G A65G	≤ 0.5
A14U A37U U47C	≤ 0.5
A14U A37U U47A	0.632
A14G G23C A70U	0.564
A14G C22U C34U U54C C55A	≤ 0.5
A14U G23C C55G	≤ 0.5
A14G C31U G68A	0.568
A14G G38A	0.799
A14U U16A G25A A37G	≤ 0.5

Variant	yeast fitness
A14G C29U G52C	≤ 0.5
A14U C22G A57C G63C C66U	0.578
A14G U19A C27U C34U C66U	≤ 0.5
A14G C55A A57U G58C A69U	≤ 0.5
A14G C31U A37G A45C A70G	≤ 0.5
A14U G25A U35A G39U A65G	≤ 0.5
A14G G25A C30A	0.563
A14U C30U C55G	≤ 0.5
A14G U35A G56A C66U	≤ 0.5
A14U A15C A40G U47C G56C G67C	≤ 0.5
A14U G18A C30A	≤ 0.5
A14U A45C G56A	0.581
A14G C24G C66U	≤ 0.5
A14G C30A C46U G52C C66U	≤ 0.5
A14G G18C C30G G52C C61A	≤ 0.5
A14U C24G U54G	≤ 0.5
A14U A15U C49U G56C	≤ 0.5
A14G C29U	0.988
A14G G58A	0.836
A14G G23U G58A	≤ 0.5
A14G G48A C62A	0.65
A14U A20C A37C C49G	≤ 0.5
A14G G41A A70G	0.638
A14U G41C	0.565

Variant	yeast fitness
A14G C55G A57C	0.598
A14G C27U U28C	0.541
A14U G39A	0.671
A14U A37G G44C A45C G50A C55G	0.594
A14U A42G	0.529
A14U A42U	0.652
A14U C30A A43U C49U	0.545
A14U G17C C30G G41C A42C U47C G50A C62A	≤ 0.5
A14U A40U U54A A70G	0.568
A14G C24U G56A	0.813
A14G C55U A65G	0.513
A14U C34G C66U	≤ 0.5
A14G C27A C49G U53A C62A	≤ 0.5
A14U A15G C34G	≤ 0.5
A14U C62G	0.692
A14U A15G C55G C61G	0.637
A14U C27U C55G	0.517
A14U G23U C61G	≤ 0.5
A14U G18A	≤ 0.5
A14U A36C U53C A69C	≤ 0.5
A14U C31U C34A A45U C49U	≤ 0.5
A14G C61G	0.721
A14G G18C C60A C66U	≤ 0.5
A14U C29A C49A A69U	≤ 0.5

Variant	yeast fitness
A14U C30G U32G	≤ 0.5
A14G U32G A45G A69U	≤ 0.5
A14G C27G C34G A37U U64A	0.667
A14G C24A	0.666
A14U A42U C49U C61U C66U	≤ 0.5
A14U C31A C66A	≤ 0.5
A14U G52A G68C	≤ 0.5
A14G U32C C55U	≤ 0.5
A14U G44C G50A	≤ 0.5
A14G U26G	0.81
A14G U19A C27G U28A C34A A36G A43G	0.608
A14G C46U G50C G51A C55U A57U C62G A70U	≤ 0.5
A14G C33U G63A	0.614
A14G C29U G39A C49U G56C	≤ 0.5
A14G C30A A42G G44A	0.569
A14U A21U G67C	0.596
A14U G38C C46A	0.551
A14G C34G A43C U47C	0.533
A14U C30U	0.558
A14U C30A	0.565
A14G G23A U64G A69U	≤ 0.5
A14G G48C	0.701
A14U A57C U59A	0.703
A14G C46U	0.886

Variant	yeast fitness
A14U C31A C46U G48A C49U	≤ 0.5
A14G C24U C55U G67C	≤ 0.5
A14U A45C C49U A65C	≤ 0.5
A14G C24U A65U	0.54
A14G C30U	0.81
A14U U16A U26G C29G G67C	≤ 0.5
A14G U32A	0.554
A14U A40G A45U G56A	≤ 0.5
A14U U16G C33G G50A G58C G63C	≤ 0.5
A14G C27G U54C	≤ 0.5
A14U A40U U54A C55U U64C	≤ 0.5
A14G G41C C46A	0.791
A14G G18A C22G C49A	≤ 0.5
A14U C49U	0.629
A14U A70U	0.713
A14U U16A C27G A40U A57U C66A	≤ 0.5
A14G G25A A36G A42U G68C	0.576
A14U G23C C29G G51A G56C	≤ 0.5
A14G U19A A20G A40U	≤ 0.5
A14G C62U	0.937
A14U C33U A36U G41C	≤ 0.5
A14U A15G C34G C61U A70C	≤ 0.5
A14G C30A C34A A43C C60G C62A	≤ 0.5
A14G C34U C49A C60U	0.512

Variant	yeast fitness
A14G C29G C31U A70C	0.51
A14G C29G C31U A70G	≤ 0.5
A14G U26G A37U A45U G51A A65C	≤ 0.5
A14G U26G A43C G68A	≤ 0.5
A14G G52A	0.631
A14U C30G A40G C66U	≤ 0.5
A14G C49G A69U A70C	0.618
A14G C31U G58C G68A	≤ 0.5
A14U A21U	0.547
A14U A21C	0.705
A14G C49G G56C	≤ 0.5
A14G C34G A43C G58U A65U	≤ 0.5
A14G U19C G68A	0.559
A14G U28C G67A	0.534
A14U A15C C31G A43U	0.627
A14U	0.667
A14U C62U C66G	≤ 0.5
A14U C29U A37U C49A G67A	≤ 0.5
A14G U26A C27G	≤ 0.5
A14G G39A	0.751
A14G G58C C66A	≤ 0.5
A14U G17A A43C C46U	≤ 0.5
A14U C46U G48C G63A G68A	≤ 0.5

Reference: the RNAGym collection of RNA variant scans (doi:10.1126/science.aae0568)
